Assay results: ChEMBL document CHEMBL1127367, “Antiproliferative properties of polyamine analogues: a structure-activity study” (J Med Chem, 1994)
pIC50, pKi: −log10 of the molar value.

How the values were obtained:
[1] = target: Spermidine/spermine N(1)-acetyltransferase (SAT) (Mus musculus) (UniProt Q6P8J2+P48026); experiment: […] spermidine/spermine N1-Acetyltransferase (SSAT) activity; type: functional; design: concentration or dose not given beside the values
[2] = system: L1210; experiment: In vitro inhibition of L1210 growth after 96 hours.; type: functional, cell-based; conditions: Mus musculus, L1210, 96 h
How it was run: (§1)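 Log-phase L1210 cultures (0.5–1.0 × 10^5 cells/mL) treated with analogue diluted in sterile water and filter-sterilized. After 48 h, cells were reseeded and grown a further 48 h for the 96 h point. Cells counted by Coulter counter. % growth = (treated − inoculum)/(untreated − inoculum) × 100.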

[3] = system: L1210; experiment: Compound level in L1210 cells after 48 hours of incubation at initial concentration of 500 uM is expressed as nmol/10e6 cells; type: functional, Mus musculus; design: unit: nmol/10^6 cells
[4] = system: L1210; experiment: Compound was evaluated for its impact on putrescine (Put) levels after 48 hr at concentration 500 uM; type: functional, Mus musculus
[5] = system: L1210; experiment: Inhibition of radiolabeled spermidine uptake into L1210 cells in vitro.; type: functional, cell-based, Mus musculus
[6] = system: L1210; experiment: Compound level in L1210 cells after 48 hours of incubation at initial concentration of 100 uM is expressed as nmol/10e6 cells; type: functional, Mus musculus; design: unit: nmol/10^6 cells
[7] = target: T1, S-adenosylmethionine decarboxylase proenzyme 1 (Mus musculus) (UniProt P0DMN7); experiment: Inhibition of S-Adenosyl-methionine decarboxylase (AdoMetDC) activity; type: functional; design: concentration or dose not given beside the values
T1 sequence (whole entry): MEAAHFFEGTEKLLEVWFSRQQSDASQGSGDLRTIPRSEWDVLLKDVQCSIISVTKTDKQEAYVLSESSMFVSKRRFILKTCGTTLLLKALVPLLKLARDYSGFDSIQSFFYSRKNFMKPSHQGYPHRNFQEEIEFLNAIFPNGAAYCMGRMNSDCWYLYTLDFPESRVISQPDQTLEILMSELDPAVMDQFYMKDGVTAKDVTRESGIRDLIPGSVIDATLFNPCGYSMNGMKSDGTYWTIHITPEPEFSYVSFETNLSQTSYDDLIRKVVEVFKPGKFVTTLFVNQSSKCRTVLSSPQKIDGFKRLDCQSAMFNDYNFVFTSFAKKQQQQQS

[8] = system: L1210; experiment: Compound was evaluated for its impact on putrescine (Put) levels after 48 hr at concentration 100 uM; type: functional, Mus musculus
[9] = system: L1210; experiment: Compound was evaluated for its impact on spermine levels after 48 hr at concentration 100 uM; type: functional, Mus musculus
[10] = target: T2, Ornithine decarboxylase (Mus musculus) (UniProt P00860); experiment: Inhibition of ornithine decarboxylase (ODC) activity; type: functional; design: concentration or dose not given beside the values
T2 sequence (whole entry): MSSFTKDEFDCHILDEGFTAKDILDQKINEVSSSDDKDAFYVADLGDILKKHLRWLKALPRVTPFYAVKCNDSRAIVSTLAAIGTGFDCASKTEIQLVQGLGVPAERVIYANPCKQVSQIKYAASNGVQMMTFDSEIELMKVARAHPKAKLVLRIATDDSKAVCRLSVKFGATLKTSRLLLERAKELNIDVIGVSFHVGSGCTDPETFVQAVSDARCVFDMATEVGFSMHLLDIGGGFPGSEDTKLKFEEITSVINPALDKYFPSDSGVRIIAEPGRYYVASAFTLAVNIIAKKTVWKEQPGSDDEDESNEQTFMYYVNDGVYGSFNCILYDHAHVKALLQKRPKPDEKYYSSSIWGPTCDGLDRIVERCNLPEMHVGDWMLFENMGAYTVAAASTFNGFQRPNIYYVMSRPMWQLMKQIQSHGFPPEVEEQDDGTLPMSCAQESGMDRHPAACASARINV

[11] = system: L1210; experiment: Compound was evaluated for its impact on spermine levels after 48 hr at concentration 500 uM; type: functional, Mus musculus
[12] = system: L1210; experiment: In vitro inhibition of L1210 growth after 48 hours.; type: functional, cell-based; conditions: Mus musculus, L1210, 48 h; how it was run: as §1
[13] = system: L1210; experiment: Compound was evaluated for its impact on spermidine levels after 48 hr at concentration 100 uM; type: functional, Mus musculus
[14] = system: L1210; experiment: Compound was evaluated for its impact on spermidine levels after 48 hr at concentration 500 uM; type: functional, Mus musculus
[15] = system: L1210; experiment: Compound was evaluated for its impact on spermine levels after 48 hr at concentration 30 uM; type: functional, Mus musculus
How it was run: (§2)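 Murine L1210 leukemia cells in log-phase suspension (RPMI-1640, 10% NuSerum, 2% HEPES-MOPS, 1 mM aminoguanidine, 37 °C, 5% CO2) exposed to analogue for 48 h. Cells washed twice in cold RPMI-1640, extracted with 0.6 N perchloric acid, and polyamines quantified by HPLC. Spermine is reported as % of untreated control.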

[16] = system: L1210; experiment: Compound was evaluated for its impact on spermine levels after 48 hr at concentration 150 uM; type: functional, Mus musculus; how it was run: as §2
[17] = system: L1210; experiment: Compound was evaluated for its impact on putrescine (Put) levels after 48 hr at concentration 30 uM; type: functional, Mus musculus
How it was run: (§3)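 L1210 suspension cultures were grown in RPMI-1640 with 10% NuSerum, 2% HEPES-MOPS and 1 mM aminoguanidine (37 °C, 5% CO2). Log-phase cells were treated for 48 h, then washed twice in cold RPMI-1640 and pelleted. Pellets were extracted with 0.6 N perchloric acid, and supernatants were held at −20 °C until HPLC. Polyamine levels are given as % of untreated controls.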

[18] = system: L1210; experiment: Compound was evaluated for its impact on putrescine (Put) levels after 48 hr at concentration 150 uM; type: functional, Mus musculus; how it was run: as §3
[19] = system: L1210; experiment: Compound level in L1210 cells after 48 hours of incubation at initial concentration of 150 uM is expressed as nmol/10e6 cells; type: functional, Mus musculus
How it was run: (§4)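 Murine L1210 leukemia cells were kept in logarithmic growth as a suspension in RPMI-1640 with 10% NuSerum, 2% HEPES-MOPS buffer and 1 mM aminoguanidine, at 37 °C under 5% CO2. Log-phase cells were exposed to the analogue for 48 h. Intracellular analogue content is reported per 10^6 cells.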

[20] = system: L1210; experiment: Compound was evaluated for its impact on spermidine levels after 48 hr at concentration 150 uM; type: functional, Mus musculus; how it was run: as §3
[21] = system: L1210; experiment: Compound was evaluated for its impact on spermidine levels after 48 hr at concentration 30 uM; type: functional, Mus musculus; how it was run: as §3
[22] = system: L1210; experiment: Compound level in L1210 cells after 48 hours of incubation at initial concentration of 30 uM is expressed as nmol/10e6 cells; type: functional, Mus musculus; how it was run: as §4
[23] = target: T2, Ornithine decarboxylase (Mus musculus); experiment: Effect of compound on ornithine decarboxylase (ODC)activity expressed as percent of untreated control for ODC (1 uM at 4 h(or 48h))
How it was run: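 L1210 cells exposed to 1 μM analogue for 4 h, or for 48 h in some cases. ODC activity measured as 14CO2 released from [14C]carboxyl-labeled L-ornithine and expressed as % of untreated control.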

[24] = system: L1210; experiment: Compound was evaluated for its impact on spermidine levels after 48 hr at concentration 1.5 uM; type: functional, Mus musculus; how it was run: as §3
[25] = system: L1210; experiment: Compound was evaluated for its impact on putrescine (Put) levels after 48 hr at concentration 0.3 uM; type: functional, Mus musculus; how it was run: as §3
[26] = system: S-adenosylmethionine decarboxylase (Mus musculus); experiment: Effect of compound on S-Adenosyl-methionine decarboxylase (AdoMetDC) activity expressed as percent of untreated control for (AdoMetDC) (1 uM at 6 hr)
[27] = system: L1210; experiment: Compound level in L1210 cells after 48 hours of incubation at initial concentration of 1.5 uM is expressed as nmol/10e6 cells; type: functional, Mus musculus; how it was run: as §4
[28] = system: L1210; experiment: Compound level in L1210 cells after 48 hours of incubation at initial concentration of 0.3 uM is expressed as nmol/10e6 cells; type: functional, Mus musculus; how it was run: as §4
[29] = system: L1210; experiment: Compound was evaluated for its impact on putrescine (Put) levels after 48 hr at concentration 1.5 uM; type: functional, Mus musculus; how it was run: as §3
[30] = system: L1210; experiment: Compound was evaluated for its impact on spermidine levels after 48 hr at concentration 0.3 uM; type: functional, Mus musculus; how it was run: as §3
[31] = system: L1210; experiment: (§5) Compound was evaluated for its impact on spermine levels uM; type: functional, Mus musculus
[32] = system: L1210; experiment: as §5; type: functional, Mus musculus; remark: listed apart in the source
[33] = system: L1210; experiment: Compound was evaluated for its impact on spermine […] levels after 48 hr at concentration 100 uM; type: functional, Mus musculus; how it was run: as §3

Spermidine/spermine N(1)-acetyltransferase (SAT) (Mus musculus), sequence (P48026 whole entry, looked up): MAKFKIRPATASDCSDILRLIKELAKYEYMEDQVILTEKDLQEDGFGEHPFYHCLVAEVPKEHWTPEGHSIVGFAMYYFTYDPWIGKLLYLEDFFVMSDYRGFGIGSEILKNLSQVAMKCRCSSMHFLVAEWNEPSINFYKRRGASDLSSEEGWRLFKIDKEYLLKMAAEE
Spermidine/spermine N(1)-acetyltransferase (SAT) (Mus musculus), sequence (Q6P8J2 whole entry, looked up): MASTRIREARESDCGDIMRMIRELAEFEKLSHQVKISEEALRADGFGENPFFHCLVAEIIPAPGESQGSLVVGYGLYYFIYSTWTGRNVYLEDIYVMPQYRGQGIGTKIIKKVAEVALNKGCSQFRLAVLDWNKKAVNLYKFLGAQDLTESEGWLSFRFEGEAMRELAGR

Activity [1] [%] | pIC50 [2] | Activity [7] [%] | Activity [10] [%] | pIC50 [12] | SMILES | Activity [3] | Polyamine [4] [%] | pKi [5] | Activity [6] | Polyamine [8] [%] | Polyamine [9] [%] | Polyamine [11] [%] | Polyamine [13] [%] | Polyamine [14] [%] | other results
150 | – | 27 | – | – | CCNCCCNCCCCNCCCN | – | – | – | – | – | – | – | – | – | Activity [23]: 10%
410 | 5.60 | 33 | 5 | < 4.00 | CCNCCCNCCCNCCCN | 1.72 | 0 | 5.11 | 1.69 | 0 | 11 | 11 | 5 | 2 | –

More lines, now with the values behind:

SMILES | Activity [1] [%] | pIC50 [2] | Activity [7] [%] | Activity [10] [%] | pIC50 [12] | Activity [3] | Polyamine [4] [%] | pKi [5] | Activity [6] | Polyamine [8] [%] | Polyamine [9] [%] | Polyamine [11] [%] | Polyamine [13] [%] | Polyamine [14] [%] | other results
CNCCCNCCCNCCCNC | 200 | 5.60 | 49 | 6 | < 4.00 | 1.84 | 0 | 5.25 | 2.14 | 0 | 36 | 27 | 5 | 3 | –
CCNCCCNCCCCNCCCNCC [BIS(ETHYL)SPERMINE] | 460 | 6.74 | 28 | 3 | 4.52 | – | – | 5.80 | – | – | – | – | – | – | Polyamine [15]: 12%; Polyamine [16]: 14%; Polyamine [17]: 0%; Polyamine [18]: 0%; Activity [19]: 1.13; Polyamine [20]: 0%; Polyamine [21]: 0%; Activity [22]: 0.4
CCNCCCCNCCCCCNCCCCNCC | 120 | 7.46 | – | 20 | 6.52 | – | – | 5.22 | – | – | – | – | – | – | Polyamine [24]: 5%; Polyamine [25]: 44%; Activity [26]: 39%; Activity [27]: 0.72; Activity [28]: 0.26; Polyamine [29]: 0%; Polyamine [30]: 61%; Polyamine [31]: 31%; Polyamine [32]: 70%
CC(C)NCCCNCCCNCCCNC(C)C | 180 | 5.92 | 100 | 100 | < 4.00 | – | 0 | 4.40 | – | 10 | – | 53 | 26 | 12 | Polyamine [33]: 64%
